SMILES strings stand for the structures. Active and inactive are the calls of the source. The rule behind the calls is not given here.

Assay [1] relates to Escherichia coli. The assay is described as follows: Distribution of Escherichia coli AB1157 IL05 new born cells containing duplicated ori and ter foci at 32 ug/ml after 14 hrs incubation. The class given is functional. The gist of the method:
(§1)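 IL05(pWX6) (LacI-CFP/TetR-YFP marking ori and ter arrays) grown at 37°C in M9-sodium acetate with required amino acids, 100 μg/ml ampicillin, 0.5 mM IPTG, 40 ng/ml anhydrotetracycline. AMK added at OD600 0.05. After 14 h, cells placed on 1% agarose-PBS pads, imaged (×100, phase plus fluorescence). 200 cells per culture classified by ori/ter foci number; three independent experiments.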

For assay [2], the system named is Escherichia coli. The assay is described as follows: Distribution of Escherichia coli AB1157 IL05 new born cells containing one ori and one ter foci at 8 ug/ml after 14 hrs incubation. The class given is functional. The gist of the method: as §1
Assay [3] has as its system Escherichia coli. The assay is described as follows: Distribution of Escherichia coli AB1157 IL05 new born cells containing duplicated sister ori foci at 8 ug/ml after 14 hrs incubation. The assay is classed as functional. The gist of the method:
as §1

Assay [4] has as its system Escherichia coli. The assay is described as follows: Distribution of Escherichia coli AB1157 IL05 new born cells containing duplicated ori and ter foci at 4 ug/ml after 14 hrs incubation. The assay is classed as functional. In short, it runs like this: as §1
Assay [5] concerns Escherichia coli. Nature of the assay: Distribution of Escherichia coli AB1157 IL05 new born cells containing eight ori foci at 4 ug/ml after 14 hrs incubation. The class given is functional. The gist of the method:
as §1

Assay [6] has as its system Escherichia coli. The assay is described as follows: Distribution of Escherichia coli AB1157 IL05 new born cells containing eight ori foci at 8 ug/ml after 14 hrs incubation. The assay is classed as functional. The gist of the method: as §1
The subject of assay [7] is Escherichia coli. Nature of the assay: Distribution of Escherichia coli AB1157 IL05 new born cells containing four ori foci at 4 ug/ml after 14 hrs incubation. The class given is functional. In short, it runs like this: as §1
The test system of assay [8] is Escherichia coli. Nature of the assay: Distribution of Escherichia coli AB1157 IL05 new born cells containing four ori foci at 32 ug/ml after 14 hrs incubation. The class given is functional. The gist of the method: as §1
In assay [9] the test system is Escherichia coli. Nature of the assay: Loss of cell viability in Escherichia coli AB1157 IL05 above 16 ug/ml after 8 hrs incubation. The class given is functional, organism-based.
Assay [10] relates to Escherichia coli. The assay is described as follows: Distribution of Escherichia coli AB1157 IL05 new born cells containing one ori and one ter foci at 16 ug/ml after 14 hrs incubation. The class given is functional. In short, it runs like this:
as §1

Assay [11] deals with Escherichia coli. Nature of the assay: Distribution of Escherichia coli AB1157 IL05 new born cells containing duplicated ori and ter foci at 16 ug/ml after 14 hrs incubation. The assay is classed as functional. The gist of the method:
as §1

In assay [12] the test system is Escherichia coli. The assay is described as follows: Distribution of Escherichia coli AB1157 IL05 new born cells containing one ori and one ter foci at 4 ug/ml after 14 hrs incubation. The class given is functional. In short, it runs like this:
as §1

Assay [13] has as its system Escherichia coli. Nature of the assay: Distribution of Escherichia coli AB1157 IL05 new born cells containing four ori foci at 8 ug/ml after 14 hrs incubation. The class given is functional. In short, it runs like this: as §1
For assay [14], the system named is Escherichia coli. Nature of the assay: Assembly of Z-ring in Escherichia coli AB1157 IL06(pCP12) cells at 4 ug/ml.
The test system of assay [15] is Escherichia coli. The assay is described as follows: Distribution of Escherichia coli AB1157 IL05 new born cells containing duplicated sister ori foci at 4 ug/ml after 14 hrs incubation. The assay is classed as functional. In short, it runs like this:
as §1

The test system of assay [16] is Escherichia coli. Nature of the assay: Distribution of Escherichia coli AB1157 IL05 new born cells containing four ori foci at 16 ug/ml after 14 hrs incubation. The class given is functional. In short, it runs like this:
as §1

The test system of assay [17] is Escherichia coli. Nature of the assay: Distribution of Escherichia coli AB1157 IL05 new born cells containing duplicated ori and ter foci at 8 ug/ml after 14 hrs incubation. The assay is classed as functional. In short, it runs like this: as §1
Assay [18] relates to Escherichia coli. The assay is described as follows: Sublethal concentration measured by presence of granular bodies in Escherichia coli AB1157 IL05 cells at 4 ug/ml after 14 hrs incubation. The assay is classed as functional, organism-based. The gist of the method:
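IL05(pWX6) grown 14 h at 37°C in acetate minimal medium with AMK added at OD600 0.05. Cells then examined by phase-contrast microscopy in 27% gelatin-containing minimal medium, scoring polar granular bodies and nucleoids.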

Assay [19] relates to Escherichia coli. Nature of the assay: Distribution of Escherichia coli AB1157 IL05 new born cells containing one ori and one ter foci at 32 ug/ml after 14 hrs incubation. The class given is functional. In short, it runs like this: as §1
Assay [20] concerns Escherichia coli. The assay is described as follows: Distribution of Escherichia coli AB1157 IL05 new born cells containing eight ori foci at 32 ug/ml after 14 hrs incubation. The assay is classed as functional. The gist of the method:
as §1

In assay [21] the test system is Escherichia coli. Nature of the assay: Distribution of Escherichia coli AB1157 IL05 new born cells containing eight ori foci at 16 ug/ml after 14 hrs incubation. The class given is functional. The gist of the method:
as §1

Assay [22] relates to Escherichia coli. Nature of the assay: Distribution of Escherichia coli AB1157 IL05 new born cells containing duplicated sister ori foci at 16 ug/ml after 14 hrs incubation. The class given is functional. In short, it runs like this:
as §1

Assay [23] has as its system Escherichia coli. The assay is described as follows: Distribution of Escherichia coli AB1157 IL05 new born cells containing duplicated sister ori foci at 32 ug/ml after 14 hrs incubation. The class given is functional. The gist of the method: as §1

On to `NCC[C@H](O)C(=O)N[C@@H]1C[C@H](N)[C@@H](O[C@H]2O[C@H](CN)[C@@H](O)[C@H](O)[C@H]2O)[C@H](O)[C@H]1O[C@H]1O[C@H](CO)[C@@H](O)[C@H](N)[C@H]1O` [AMIKACIN], for which the Activity is reported as 31% with Escherichia coli [1]; 0% in the assay on Escherichia coli [2]; 0% in the assay with Escherichia coli [3]; 48% in the assay on Escherichia coli [4]; 8% in the assay on Escherichia coli [5]; 5% with Escherichia coli [6]. Besides, the Activity is listed as 44% in the assay on Escherichia coli [7]; 0% in the assay on Escherichia coli [8]; 6% with Escherichia coli [10]; 34% with Escherichia coli [11]; 0% in the assay on Escherichia coli [12]; 69% in the assay with Escherichia coli [13]. The Activity in the assay with Escherichia coli [14] worked out at 35%; in the assay on Escherichia coli [15] it was 0%; in the assay on Escherichia coli [16], 46%; in the assay on Escherichia coli [17] it was 36%; in the assay on Escherichia coli [19], 32%; in the assay on Escherichia coli [20] it was 0%. For the same compound, the values for the Activity in the assay with Escherichia coli [21], in the assay with Escherichia coli [22] and in the assay with Escherichia coli [23] were 11%, 3% and 37%, respectively. In the assay on Escherichia coli [9], the outcome was inactive. Further, in the assay with Escherichia coli [18], the outcome was Active.

These data come from ChEMBL document CHEMBL1142132, “Sublethal concentrations of the aminoglycoside amikacin interfere with cell division without affecting chromosome dynamics” (2007).
